Measurements published in ChEMBL document CHEMBL1122835, “Synthesis and pharmacology of the potent angiotensin-converting enzyme inhibitor N-[1(S)-(ethoxycarbonyl)-3-phenylpropyl]-(S)-alanyl-(S)-pyroglutamic acid” (J Med Chem, 1985).

How the values were obtained:
[1] = target: T1, Angiotensin-converting enzyme (Rattus norvegicus) (UniProt P47820); experiment: Inhibitory activity was determined against Angiotensin I converting enzyme; type: functional
T1 sequence (whole entry): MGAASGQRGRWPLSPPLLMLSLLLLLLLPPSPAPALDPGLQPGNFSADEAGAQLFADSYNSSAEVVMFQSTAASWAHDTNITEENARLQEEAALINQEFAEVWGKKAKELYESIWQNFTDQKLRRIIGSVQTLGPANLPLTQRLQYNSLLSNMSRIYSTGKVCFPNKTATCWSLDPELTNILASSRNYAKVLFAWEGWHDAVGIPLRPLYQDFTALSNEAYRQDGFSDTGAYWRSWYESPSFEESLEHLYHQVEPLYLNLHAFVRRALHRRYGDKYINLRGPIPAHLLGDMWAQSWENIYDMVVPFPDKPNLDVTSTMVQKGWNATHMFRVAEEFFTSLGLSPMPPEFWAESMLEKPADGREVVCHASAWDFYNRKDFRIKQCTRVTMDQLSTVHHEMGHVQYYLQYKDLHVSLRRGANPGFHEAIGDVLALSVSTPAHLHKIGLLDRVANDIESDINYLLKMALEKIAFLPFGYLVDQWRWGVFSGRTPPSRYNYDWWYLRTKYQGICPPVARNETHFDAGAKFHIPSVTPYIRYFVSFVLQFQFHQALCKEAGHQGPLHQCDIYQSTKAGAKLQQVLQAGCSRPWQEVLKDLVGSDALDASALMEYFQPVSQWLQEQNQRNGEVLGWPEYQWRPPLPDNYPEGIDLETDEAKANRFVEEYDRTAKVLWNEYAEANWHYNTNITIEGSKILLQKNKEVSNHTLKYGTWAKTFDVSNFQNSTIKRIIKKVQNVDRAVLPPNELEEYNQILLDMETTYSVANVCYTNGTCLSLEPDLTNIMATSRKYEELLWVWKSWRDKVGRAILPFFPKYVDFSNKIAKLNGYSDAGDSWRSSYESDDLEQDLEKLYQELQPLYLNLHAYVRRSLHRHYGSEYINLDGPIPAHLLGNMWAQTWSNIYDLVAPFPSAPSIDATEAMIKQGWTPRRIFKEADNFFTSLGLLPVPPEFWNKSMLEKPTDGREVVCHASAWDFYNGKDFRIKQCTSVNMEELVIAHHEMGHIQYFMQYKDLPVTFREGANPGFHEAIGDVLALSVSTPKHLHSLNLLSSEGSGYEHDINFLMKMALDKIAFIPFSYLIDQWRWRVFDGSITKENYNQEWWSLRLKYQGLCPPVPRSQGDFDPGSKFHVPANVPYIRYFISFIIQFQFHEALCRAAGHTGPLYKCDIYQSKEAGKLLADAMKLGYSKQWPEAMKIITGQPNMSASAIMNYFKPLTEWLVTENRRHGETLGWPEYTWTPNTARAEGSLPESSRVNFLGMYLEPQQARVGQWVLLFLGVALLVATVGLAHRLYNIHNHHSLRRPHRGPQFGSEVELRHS

Rattus norvegicus [2] = experiment: Percent decrease in angiotensin I pressor response was measured in rat, administered intravenously at dose 0.27 mg/kg; type: functional; conditions: route intravenous
In short: (§1)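 Anesthetized (pentobarbital Na 15 mg/kg + barbital 220 mg/kg ip), tracheotomized male Charles River CD rats, 380–500 g, femoral cannulas, heated board at 37 °C. Control pressor responses to angiotensin I 0.3 μg/kg then angiotensin II 0.1 μg/kg iv; drug iv in 0.9% saline (free base), AI and AII repeated at 5-min intervals, cumulative 0.01–0.81 mg/kg. Peak arterial pressure rise versus control.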

Rattus norvegicus [3] = experiment: Percent decrease in angiotensin I pressor response was measured in rat, administered intravenously at dose 0.81 mg/kg; type: functional; conditions: route intravenous; in short: as §1
Rattus norvegicus [4] = experiment: Percent decrease in angiotensin I pressor response was measured in rat, administered intravenously at dose 0.090 mg/kg; type: functional; conditions: dose 0.09 mg/kg; route intravenous; in short: as §1
Rattus norvegicus [5] = experiment: Activity against the bradykinin Response in anesthetized normotensive rat, administered intravenously at dose 0.090 mg/kg; type: functional; conditions: dose 0.09 mg/kg; route intravenous
In short: (§2)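 Anesthetized (pentobarbital/barbital ip) male Charles River CD rats, 380–500 g, kept at 37 °C. Femoral artery blood pressure recorded. Control depressor response to bradykinin 1 μg/kg iv, then cumulative iv drug in 0.9% saline (1 mL/kg), 0.0033–0.27 mg/kg. Bk challenge 5 min after each dose. ED50 = dose giving a 50% change from control, by linear regression; N = 8.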

Rattus norvegicus [6] = experiment: Effect on vasopressor response caused by angiotensin I (AI) in anesthetized normotensive rat, administered intravenously at dose 0.010 mg/kg; type: functional; conditions: dose 0.01 mg/kg; route intravenous
In short: (§3)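 Male Charles River CD rats, 380–500 g, anesthetized with pentobarbital Na 15 mg/kg plus barbital 220 mg/kg ip, held at 37 °C. Femoral artery pressure recorded. AI 0.3 μg/kg and AII 0.1 μg/kg given iv as challenges. Cumulative iv drug in saline, 0.01–0.81 mg/kg, each dose followed by AI/AII challenges at 5-min intervals. ED50 = 50% change from control response, by linear regression.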

Rattus norvegicus [7] = experiment: Change in heart rate was determined at a dose 10 mg/kg; type: functional
In short: (§4)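 Male SHR, 13 weeks old, given HCTZ 25 mg/kg po in 0.25% methylcellulose daily for 3 days. Drug given orally in water (5 mL/kg) 1 h after the third dose. Tail-cuff systolic pressure and pulse-count heart rate taken 1.5 h later after 20 min warming at 38 °C. ANOVA with Duncan's test; ED30 by linear regression.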

Rattus norvegicus [8] = experiment: Change in heart rate was determined at a dose 30 mg/kg; type: functional; in short: as §4
Rattus norvegicus [9] = experiment: Effect on vasopressor response caused by angiotensin I (AI) in anesthetized normotensive rat, administered intravenously at dose 0.27 mg/kg; type: functional; conditions: route intravenous; in short: as §3
Rattus norvegicus [10] = experiment: Decrease in systolic blood pressure of Spontaneous Hypertensive Rats (SHR) pretreated with hydrochlorothiazide upon oral administration at 3 mm/kg; type: functional, Artery; in short: as §4
Rattus norvegicus [11] = experiment: Percent change was determined in bradykinin depressor response in anesthetized normotensive rat, administered intravenously at dose 0.030 mg/kg; type: functional; conditions: dose 0.03 mg/kg; route intravenous
In short: (§5)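 Male Charles River CD rats (380–500 g), pentobarbital Na 15 mg/kg plus barbital 220 mg/kg ip, tracheotomized, femoral artery/vein cannulated, kept at 37 °C. Control bradykinin 1 μg/kg iv depressor response, separate from angiotensin tests; drug iv in 0.9% saline (1 mL/kg, free base) 10 min later, Bk 5 min after each cumulative dose (0.0033–0.27 mg/kg). Maximum fall in arterial pressure versus control response; N = 8.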

Rattus norvegicus [12] = experiment: Change in heart rate was determined at a dose 3 mg/kg; type: functional; in short: as §4
[13] = Half life was determined; type: ADME; conditions: rat
In short: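 Rats anesthetized with pentobarbital/barbital received a single iv dose, 0.2 or 0.08 mg/kg. AI 0.3 μg/kg iv given at 5 min, then every 10 min for 210 min. Half-life = time for the AI pressor response to fall to 50% of its peak inhibition.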

Rattus norvegicus [14] = experiment: Activity against the bradykinin Response in anesthetized normotensive rat, administered intravenously at dose 0.010 mg/kg; type: functional; conditions: dose 0.01 mg/kg; route intravenous; in short: as §2
Rattus norvegicus [15] = experiment: Percent change was determined in bradykinin depressor response n anesthetized normotensive rat, administered intravenously at dose 0.090 mg/kg; type: functional; conditions: dose 0.09 mg/kg; route intravenous; in short: as §5
Rattus norvegicus [16] = experiment: Hypotensive activity was determined in low-sodium treated rat, dose 3 mg/kg administered orally at 2 hr; type: functional; conditions: route oral
In short: (§6)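 Male CD rats, 11 weeks old, kept on a sodium-deficient diet for 3 weeks and fasted overnight, were dosed orally with aqueous solutions (5 mL/kg), water as control. Systolic pressure measured by tail cuff at the stated post-dose time. ANOVA with Duncan's test.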

Rattus norvegicus [17] = experiment: Percent decrease in angiotensin I pressor response was measured in rat, administered intravenously at dose 0.030 mg/kg; type: functional; conditions: dose 0.03 mg/kg; route intravenous; in short: as §1
Rattus norvegicus [18] = experiment: Hypotensive activity was determined in low-sodium treated rat, dose 10 mg/kg administered orally at 2 hr; type: functional; conditions: route oral; in short: as §6
Rattus norvegicus [19] = experiment: Decrease in systolic blood pressure of Spontaneous Hypertensive Rats (SHR) pretreated with hydrochlorothiazide upon oral administration at 10 mm/kg; type: functional, Artery; in short: as §4
Rattus norvegicus [20] = experiment: Effect on vasopressor response caused by angiotensin I (AI) in anesthetized normotensive rat, administered intravenously at dose 0.030 mg/kg; type: functional; conditions: dose 0.03 mg/kg; route intravenous; in short: as §3
Rattus norvegicus [21] = experiment: Effect on vasopressor response caused by angiotensin I (AI) in anesthetized normotensive rat, administered intravenously at dose 0.090 mg/kg; type: functional; conditions: dose 0.09 mg/kg; route intravenous; in short: as §3
Rattus norvegicus [22] = experiment: Decrease in systolic blood pressure of Spontaneous Hypertensive Rats (SHR) pretreated with hydrochlorothiazide upon oral administration at 30 mm/kg; type: functional, Artery; in short: as §4
Rattus norvegicus [23] = experiment: Hypotensive activity was determined in low-sodium treated rat, dose 30 mg/kg administered orally at 5 hr; type: functional; conditions: route oral; in short: as §6
Rattus norvegicus [24] = experiment: Hypotensive activity was determined in low-sodium treated rat, dose 3 mg/kg administered orally at 5 hr; type: functional; conditions: route oral; in short: as §6
Rattus norvegicus [25] = species: Rattus norvegicus; experiment: Effective dose was determined to increase the vasoResponse in rat; type: functional; in short: as §2
Rattus norvegicus [26] = experiment: Effect on vasopressor response caused by angiotensin I (AI) in anesthetized normotensive rat, administered intravenously at dose 0.81 mg/kg; type: functional; conditions: route intravenous; in short: as §3
Rattus norvegicus [27] = species: Rattus norvegicus; experiment: Dose required to reduce systolic blood pressure by 30 mmHg; type: functional; conditions: Artery; in short: as §4
Rattus norvegicus [28] = experiment: Percent change was determined in bradykinin depressor response in anesthetized normotensive rat, administered intravenously at dose 0.0033 mg/kg; type: functional; conditions: route intravenous; in short: as §2
Rattus norvegicus [29] = experiment: Hypotensive activity was determined in low-sodium treated rat, dose 10 mg/kg administered orally at 5 hr; type: functional; conditions: route oral; in short: as §6
Rattus norvegicus [30] = experiment: Percent decrease in angiotensin I pressor response was measured in rat, administered intravenously at dose 0.010 mg/kg; type: functional; conditions: dose 0.01 mg/kg; route intravenous; in short: as §1
Rattus norvegicus [31] = experiment: Percent change was determined in bradykinin depressor response in anesthetized normotensive rat, administered intravenously at dose 0.010 mg/kg; type: functional; conditions: dose 0.01 mg/kg; route intravenous; in short: as §5
Rattus norvegicus [32] = experiment: Activity against the bradykinin Response in anesthetized normotensive rat, administered intravenously at dose 0.030 mg/kg; type: functional; conditions: dose 0.03 mg/kg; route intravenous; in short: as §2
Rattus norvegicus [33] = experiment: Hypotensive activity was determined in low-sodium treated rat, dose 30 mg/kg administered orally at 2 hr; type: functional; conditions: route oral; in short: as §6
Rattus norvegicus [34] = experiment: Effective dose to produce AcE inhibition in rat, administered intravenously; type: functional; conditions: iv; in short: as §3
Rattus norvegicus [35] = experiment: Activity against the bradykinin Response in anesthetized normotensive rat, administered intravenously at dose 0.0033 mg/kg; type: functional; conditions: route intravenous; in short: as §2

Structure (SMILES): CCOC(=O)[C@H](CCc1ccccc1)N[C@H](C)C(=O)N1C(=O)CC[C@H]1C(=O)O
- ED50 [1]: 4 mg/kg

Structure (SMILES): CCOC(=O)[C@H](CCc1ccccc1)N[C@@H](C)C(=O)N1CCC[C@H]1C(=O)O [ENALAPRIL]
- Decrease (Rattus norvegicus [2]): 81%
- Decrease (Rattus norvegicus [3]): 84%
- Decrease (Rattus norvegicus [4]): 60%
- Response (Rattus norvegicus [5]): -60 mmHg
- Response (Rattus norvegicus [6]): 37 mmHg
- Heart rate (Rattus norvegicus [7]): 380 beats min-1
- Heart rate (Rattus norvegicus [8]): 386 beats min-1
- Response (Rattus norvegicus [9]): 8 mmHg
- Blood pressure (Rattus norvegicus [10]): 199 mmHg
- Change (Rattus norvegicus [11]): 110%
- Heart rate (Rattus norvegicus [12]): 378 beats min-1
- half-life [13]: 2.5 h
- Response (Rattus norvegicus [14]): -45 mmHg
- Change (Rattus norvegicus [15]): 107%
- Activity (Rattus norvegicus [16]): 148 mmHg
- Decrease (Rattus norvegicus [17]): 37%
- Activity (Rattus norvegicus [18]): 138 mmHg
- Blood pressure (Rattus norvegicus [19]): 169 mmHg
- Response (Rattus norvegicus [20]): 27 mmHg
- Response (Rattus norvegicus [21]): 17 mmHg
- Blood pressure (Rattus norvegicus [22]): 163 mmHg
- Activity (Rattus norvegicus [23]): 128 mmHg
- Activity (Rattus norvegicus [24]): 128 mmHg
- ED50 (Rattus norvegicus [25]): 0.0097 mg/kg
- Response (Rattus norvegicus [26]): 7 mmHg
- ED30 (Rattus norvegicus [27]): 1.5 mg/kg
- Change (Rattus norvegicus [28]): -7%
- Activity (Rattus norvegicus [29]): 123 mmHg
- Decrease (Rattus norvegicus [30]): 14%
- Change (Rattus norvegicus [31]): 55%
- Response (Rattus norvegicus [32]): -61 mmHg
- Activity (Rattus norvegicus [33]): 134 mmHg
- ED50 (Rattus norvegicus [34]): 0.066 mg/kg
- Response (Rattus norvegicus [35]): -27 mmHg
